Measured values from ChEMBL document CHEMBL1212889, “Novel antifungal agents: triazolopyridines as inhibitors of beta-1,6-glucan synthesis” (Bioorg Med Chem, 2010).
≈ marks a conversion by molar mass, not a printed value.

Legend:
Candida tropicalis [1] = experiment: Antimicrobial activity against Candida tropicalis TIMM 0313 by microdilution assay; format: functional
Method in brief: (§1)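 CLSI broth microdilution, modified to incubate at 30 °C. MIC-0 is the lowest drug concentration giving an optically clear well. Table footnote: the endpoint was the lowest concentration producing a prominent reduction in turbidity. Drug range 0.004 to 128 µg/mL.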

Nakaseomyces glabratus [2] = experiment: Antimicrobial activity against Candida glabrata IFO 0622 by microdilution assay; format: functional; method in brief: as §1
Candida albicans [3] = experiment: Antimicrobial activity against Candida albicans ATCC 24433 by microdilution assay; format: functional; method in brief: as §1
[4] = Octanol-phosphate buffered saline partition coefficient, log D of the compound at pH 6.8; format: physicochemical
Method in brief: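 Shake partition between 1-octanol and phosphate-buffered saline at pH 6.8. Layers were separated by centrifugation at 3000 rpm for 10 min, and each layer was assayed by LC/MS on a C18 column with an ammonium acetate (pH 4.5)/acetic acid–acetonitrile gradient. Log D was computed from the partition coefficient.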

[5] = Solubility of the compound at pH 6.8; format: physicochemical; settings: buffer
Method in brief: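 Water solubility measured at pH 6.8.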

Pichia kudriavzevii [6] = experiment: Antimicrobial activity against Candida krusei TIMM 0269 by microdilution assay; format: functional; method in brief: as §1
Liver microsomes = experiment: Metabolic stability in human liver microsomes; format: ADME, Microsome
Method in brief: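 Compound at 1 µM final with human liver microsomes (0.5 mg/mL protein) in sodium phosphate buffer pH 7.4, preincubated 20 min at 37 °C. NADPH started the reaction, and MeOH stopped it after 30 min. Samples were centrifuged at 4 °C, and parent loss was measured by LC/MS/MS.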

Saccharomyces cerevisiae [7] = experiment: Antimicrobial activity against Saccharomyces cerevisiae AY14 by microdilution assay; format: functional; method in brief: as §1
Candida tropicalis [8] = experiment: Antimicrobial activity against Candida tropicalis IAM 4965 using alamar blue stain by microdilution assay; format: functional
Method in brief: (§2)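 Modified CLSI microdilution in RPMI 1640 with 0.165 M MOPS, plus alamar blue redox indicator. Inoculum was 1 × 10³ to 1 × 10⁴ cells/mL and incubation ran 18–72 h, both set per strain by growth speed, at 30 °C. OD570 was read and MIC-2 taken as the lowest concentration giving 50% absorbance reduction versus the drug-free control.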

Pichia kudriavzevii [9] = experiment: Antimicrobial activity against Candida krusei ATCC 44507 using alamar blue stain by microdilution assay; format: functional; method in brief: as §2
Saccharomyces cerevisiae [10] = experiment: Antimicrobial activity against Saccharomyces cerevisiae AY14 using alamar blue stain by microdilution assay; format: functional; method in brief: as §2
Nakaseomyces glabratus [11] = experiment: Antimicrobial activity against Candida glabrata ATCC 48435 using alamar blue stain by microdilution assay; format: functional; method in brief: as §2
Candida albicans [12] = experiment: Antimicrobial activity against Candida albicans ATCC 24433 using alamar blue stain by microdilution assay; format: functional; method in brief: as §2

## Cc1c(-c2ccccc2)c(N2CC[C@H](N(C)C)C2)n2c(nc3ccccc32)c1C#N
Candida tropicalis [1]
  MIC: 0.5 µg/mL (≈ 1.26 µM)
Nakaseomyces glabratus [2]
  MIC: ≤ 0.125 µg/mL
Candida albicans [3]
  MIC: > 128 µg/mL
[4]
  logD: 3.1
[5]
  solubility: 5.3 µg/mL (≈ 13.4 µM)
Pichia kudriavzevii [6]
  MIC: ≤ 0.125 µg/mL
Liver microsomes
  Stability: 29%
Saccharomyces cerevisiae [7]
  MIC: ≤ 0.125 µg/mL

## CCCCc1c(C)c(C#N)c2nc3ccccc3n2c1N1CC[C@H](N(C)C)C1
Candida tropicalis [1]
  MIC: 0.5 µg/mL (≈ 1.33 µM)
Nakaseomyces glabratus [2]
  MIC: ≤ 0.125 µg/mL
Candida albicans [3]
  MIC: > 128 µg/mL
[4]
  logD: 3.2
[5]
  solubility: 26 µg/mL (≈ 69.2 µM)
Pichia kudriavzevii [6]
  MIC: 0.5 µg/mL (≈ 1.33 µM)
Liver microsomes
  Stability: 57%
Saccharomyces cerevisiae [7]
  MIC: 0.25 µg/mL (≈ 0.666 µM)

## CCCCc1c(C)c(C#N)c2nc(C(C)(C)C)nn2c1N1CC[C@H](N(C)C)C1
Candida tropicalis [1]
  MIC: > 128 µg/mL
Nakaseomyces glabratus [2]
  MIC: 32 µg/mL (≈ 83.6 µM)
Candida albicans [3]
  MIC: > 128 µg/mL
[4]
  logD: 3.2
[5]
  solubility: 146 µg/mL (≈ 382 µM)
Pichia kudriavzevii [6]
  MIC: > 128 µg/mL
Liver microsomes
  Stability: 11%
Saccharomyces cerevisiae [7]
  MIC: 64 µg/mL (≈ 167 µM)

## Cc1c(-c2ccccc2)c(N2CC[C@H](N(C)C)C2)n2nc(C(C)(C)C)nc2c1C#N
Candida tropicalis [1]
  MIC: 2 µg/mL (≈ 4.97 µM)
Nakaseomyces glabratus [2]
  MIC: ≤ 0.125 µg/mL
Candida albicans [3]
  MIC: > 128 µg/mL
Candida tropicalis [8]
  MIC: 0.25 µg/mL (≈ 0.621 µM)
[4]
  logD: 3.1
[5]
  solubility: 16 µg/mL (≈ 39.7 µM)
Pichia kudriavzevii [6]
  MIC: 16 µg/mL (≈ 39.7 µM)
Pichia kudriavzevii [9]
  MIC: > 4 µg/mL
Saccharomyces cerevisiae [10]
  MIC: 0.063 µg/mL (≈ 0.157 µM)
Liver microsomes
  Stability: 9%
Nakaseomyces glabratus [11]
  MIC: 0.063 µg/mL (≈ 0.157 µM)
Saccharomyces cerevisiae [7]
  MIC: ≤ 0.125 µg/mL
Candida albicans [12]
  MIC: > 4 µg/mL

## Cc1nc2c(C#N)c(C)c(-c3ccccc3)c(N3CC[C@H](N(C)C)C3)n2n1
Candida tropicalis [1]
  MIC: > 128 µg/mL
Nakaseomyces glabratus [2]
  MIC: 2 µg/mL (≈ 5.55 µM)
Candida albicans [3]
  MIC: > 128 µg/mL
[4]
  logD: 1.7
[5]
  solubility: 376 µg/mL (≈ 1040 µM)
Pichia kudriavzevii [6]
  MIC: > 128 µg/mL
Liver microsomes
  Stability: 84%
Saccharomyces cerevisiae [7]
  MIC: 8 µg/mL (≈ 22.2 µM)

## CCCCc1nc2c(C#N)c(C)c(-c3ccccc3)c(N3CC[C@H](N(C)C)C3)n2n1
Candida tropicalis [1]
  MIC: > 64 µg/mL
Nakaseomyces glabratus [2]
  MIC: 1 µg/mL (≈ 2.48 µM)
Candida albicans [3]
  MIC: > 128 µg/mL
[4]
  logD: 3.2
[5]
  solubility: 33 µg/mL (≈ 82 µM)
Pichia kudriavzevii [6]
  MIC: > 64 µg/mL
Liver microsomes
  Stability: 5%
Saccharomyces cerevisiae [7]
  MIC: 2 µg/mL (≈ 4.97 µM)

## Cc1c(-c2ccccc2)c(N2CC[C@H](N(C)C)C2)n2nc(-c3ccccc3)nc2c1C#N
Candida tropicalis [1]
  MIC: > 128 µg/mL
Nakaseomyces glabratus [2]
  MIC: > 128 µg/mL
Candida albicans [3]
  MIC: > 128 µg/mL
Pichia kudriavzevii [6]
  MIC: > 128 µg/mL
Saccharomyces cerevisiae [7]
  MIC: > 128 µg/mL

## CCN(CC)CCNc1c(-c2ccccc2)c(C)c(C#N)c2nc(C(C)(C)C)nn12
Candida tropicalis [1]
  MIC: > 128 µg/mL
Nakaseomyces glabratus [2]
  MIC: 0.5 µg/mL (≈ 1.24 µM)
Candida albicans [3]
  MIC: > 128 µg/mL
[4]
  logD: 3.3
[5]
  solubility: 2 µg/mL (≈ 4.94 µM)
Pichia kudriavzevii [6]
  MIC: > 128 µg/mL
Liver microsomes
  Stability: 10%
Saccharomyces cerevisiae [7]
  MIC: 0.5 µg/mL (≈ 1.24 µM)

## Cc1c(-c2ccccc2)c(N2CC[C@H](N(C)C)C2)n2nc(C3CC3)nc2c1C#N
Candida tropicalis [8]
  MIC: 1 µg/mL (≈ 2.59 µM)
[4]
  logD: 2.4
[5]
  solubility: 57 µg/mL (≈ 147 µM)
Pichia kudriavzevii [9]
  MIC: > 4 µg/mL
Saccharomyces cerevisiae [10]
  MIC: 0.032 µg/mL (≈ 0.0828 µM)
Liver microsomes
  Stability: 48%
Nakaseomyces glabratus [11]
  MIC: 0.063 µg/mL (≈ 0.163 µM)
Candida albicans [12]
  MIC: > 4 µg/mL

## CCc1nc2c(C#N)c(C)c(-c3ccccc3)c(N3CC[C@H](N(C)C)C3)n2n1
Candida tropicalis [8]
  MIC: 1 µg/mL (≈ 2.67 µM)
[4]
  logD: 2.1
[5]
  solubility: 228 µg/mL (≈ 609 µM)
Pichia kudriavzevii [9]
  MIC: > 4 µg/mL
Saccharomyces cerevisiae [10]
  MIC: 0.063 µg/mL (≈ 0.168 µM)
Liver microsomes
  Stability: 54%
Nakaseomyces glabratus [11]
  MIC: 0.125 µg/mL (≈ 0.334 µM)
Candida albicans [12]
  MIC: > 4 µg/mL

## Cc1c(-c2ccccc2)c(N2CC[C@H](N(C)C)C2)n2nc(C(C)(C)COCc3ccccc3)nc2c1C#N
Candida tropicalis [8]
  MIC: 0.125 µg/mL (≈ 0.246 µM)
[4]
  logD: 3.8
[5]
  solubility: < 3 µg/mL
Pichia kudriavzevii [9]
  MIC: > 4 µg/mL
Saccharomyces cerevisiae [10]
  MIC: 0.063 µg/mL (≈ 0.124 µM)
Liver microsomes
  Stability: 9%
Nakaseomyces glabratus [11]
  MIC: 0.125 µg/mL (≈ 0.246 µM)
Candida albicans [12]
  MIC: > 4 µg/mL

## Cc1c(-c2ccccc2)c(N2CC[C@H](N(C)C)C2)n2nc(C(C)(C)CO)nc2c1C#N
Candida tropicalis [8]
  MIC: 0.25 µg/mL (≈ 0.597 µM)
[4]
  logD: 1.8
[5]
  solubility: 140 µg/mL (≈ 334 µM)
Pichia kudriavzevii [9]
  MIC: > 4 µg/mL
Saccharomyces cerevisiae [10]
  MIC: 0.125 µg/mL (≈ 0.299 µM)
Liver microsomes
  Stability: 64%
Nakaseomyces glabratus [11]
  MIC: 0.25 µg/mL (≈ 0.597 µM)
Candida albicans [12]
  MIC: > 4 µg/mL

## Cc1c(-c2ccccc2)c(N2CC[C@H](N(C)C)C2)n2cc(C(C)(C)C)nc2c1C#N
Candida tropicalis [8]
  MIC: 4 µg/mL (≈ 9.96 µM)
[4]
  logD: 3
[5]
  solubility: 27 µg/mL (≈ 67.2 µM)
Pichia kudriavzevii [9]
  MIC: 4 µg/mL (≈ 9.96 µM)
Saccharomyces cerevisiae [10]
  MIC: 0.125 µg/mL (≈ 0.311 µM)
Liver microsomes
  Stability: 16%
Nakaseomyces glabratus [11]
  MIC: 0.25 µg/mL (≈ 0.623 µM)
Candida albicans [12]
  MIC: 4 µg/mL (≈ 9.96 µM)

## Cc1cn2c(N3CC[C@H](N(C)C)C3)c(-c3ccccc3)c(C)c(C#N)c2n1
Candida tropicalis [8]
  MIC: > 4 µg/mL
[4]
  logD: 1.9
[5]
  solubility: 356 µg/mL (≈ 990 µM)
Pichia kudriavzevii [9]
  MIC: > 4 µg/mL
Saccharomyces cerevisiae [10]
  MIC: 1 µg/mL (≈ 2.78 µM)
Liver microsomes
  Stability: 71%
Nakaseomyces glabratus [11]
  MIC: 0.5 µg/mL (≈ 1.39 µM)
Candida albicans [12]
  MIC: > 4 µg/mL

## Cc1c(-c2ccccc2)c(N2CC[C@H](N(C)C)C2)n2nc(C(C)(C)C)cc2c1C#N
Candida tropicalis [8]
  MIC: 1 µg/mL (≈ 2.49 µM)
[4]
  logD: 4.8
[5]
  solubility: < 2 µg/mL
Pichia kudriavzevii [9]
  MIC: 4 µg/mL (≈ 9.96 µM)
Saccharomyces cerevisiae [10]
  MIC: 1 µg/mL (≈ 2.49 µM)
Liver microsomes
  Stability: 12%
Nakaseomyces glabratus [11]
  MIC: 1 µg/mL (≈ 2.49 µM)
Candida albicans [12]
  MIC: 4 µg/mL (≈ 9.96 µM)

## OC(Cn1cncn1)(Cn1cncn1)c1ccc(F)cc1F [FLUCONAZOLE]
Candida tropicalis [1]
  MIC: 0.25 µg/mL (≈ 0.816 µM)
Nakaseomyces glabratus [2]
  MIC: 2 µg/mL (≈ 6.53 µM)
Candida albicans [3]
  MIC: 0.25 µg/mL (≈ 0.816 µM)
[5]
  solubility: > 2000 µg/mL
Pichia kudriavzevii [6]
  MIC: 16 µg/mL (≈ 52.2 µM)
Liver microsomes
  Stability: 96%
Saccharomyces cerevisiae [7]
  MIC: 4 µg/mL (≈ 13.1 µM)
